UBC13 polyUb = UBC13 polyubiquitin chain formation inhibitors, primary screen, biochemical, TR-FRET, uHTS; Ubiquitin-conjugating enzyme E2 N (Homo sapiens), P61088; inhibition, % at 20 µM; actives 0.47% (n = 330,000); AID 485273, 2010; in the data active = inhibition above about 45%, passing the limit was not always enough; inconclusive = no clear call, values can overlap the other calls
Apaf-1 inh = inhibitors of human Apaf-1 apoptosome, primary screen, biochemical, DEVD-Rh110 fluorescence, uHTS; actives 0.71% (n = 330,000); inhibition, % at 20 µM; reconstituted apoptosome caspase-3 activity; Apoptotic protease-activating factor 1 (Homo sapiens), O14727; AID 489030, 2010; active = inhibition of at least 40% at 20 µM
Target sequence (O14727 whole entry, looked up): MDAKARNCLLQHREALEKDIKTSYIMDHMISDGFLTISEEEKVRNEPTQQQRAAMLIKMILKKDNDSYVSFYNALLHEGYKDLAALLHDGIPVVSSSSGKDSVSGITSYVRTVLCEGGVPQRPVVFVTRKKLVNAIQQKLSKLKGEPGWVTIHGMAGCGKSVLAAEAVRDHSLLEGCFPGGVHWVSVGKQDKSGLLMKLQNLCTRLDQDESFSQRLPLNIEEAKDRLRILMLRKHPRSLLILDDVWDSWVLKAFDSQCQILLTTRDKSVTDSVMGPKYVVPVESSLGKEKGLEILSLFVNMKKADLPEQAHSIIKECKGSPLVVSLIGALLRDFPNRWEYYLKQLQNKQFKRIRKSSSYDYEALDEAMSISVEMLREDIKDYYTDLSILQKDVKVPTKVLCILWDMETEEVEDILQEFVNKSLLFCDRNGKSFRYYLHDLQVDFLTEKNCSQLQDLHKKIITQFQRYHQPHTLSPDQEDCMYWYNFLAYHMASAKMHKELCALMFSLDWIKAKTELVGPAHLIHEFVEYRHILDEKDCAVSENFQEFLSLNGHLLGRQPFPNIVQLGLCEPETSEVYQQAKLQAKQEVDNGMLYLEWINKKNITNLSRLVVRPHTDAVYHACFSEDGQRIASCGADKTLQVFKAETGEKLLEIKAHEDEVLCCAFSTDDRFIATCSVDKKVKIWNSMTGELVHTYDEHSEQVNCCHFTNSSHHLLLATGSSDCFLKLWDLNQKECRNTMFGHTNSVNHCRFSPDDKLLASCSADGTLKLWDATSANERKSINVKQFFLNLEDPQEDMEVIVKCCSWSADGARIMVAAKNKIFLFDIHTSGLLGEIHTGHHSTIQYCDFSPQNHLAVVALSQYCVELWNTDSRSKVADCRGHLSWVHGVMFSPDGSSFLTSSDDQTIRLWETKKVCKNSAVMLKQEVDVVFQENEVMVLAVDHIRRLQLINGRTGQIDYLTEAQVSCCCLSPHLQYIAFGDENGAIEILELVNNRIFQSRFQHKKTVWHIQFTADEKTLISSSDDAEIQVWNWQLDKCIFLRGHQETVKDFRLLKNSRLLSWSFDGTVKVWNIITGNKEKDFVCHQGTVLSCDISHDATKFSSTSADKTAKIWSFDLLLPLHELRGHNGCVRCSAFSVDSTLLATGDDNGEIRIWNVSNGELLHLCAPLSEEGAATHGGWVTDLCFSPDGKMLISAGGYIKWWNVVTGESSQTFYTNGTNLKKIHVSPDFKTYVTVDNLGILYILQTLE
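Material: biochemical Apaf-1 apoptosome reconstitution. Medium: Hepes buffer, pH 7.5. Also added: cytochrome c activation, bis-DEVD rhodamine 110 substrate. Timing: 30 min compound preincubation, 50 min activation, room temperature. Measured by: rhodamine 110 fluorescence at Ex 480/Em 540 nm.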
PAD4 FP inh = human PAD4 inhibitors, primary screen, biochemical, fluorescence polarization, 1536-well format; AID 485272, 2010; actives 0.41% (n = 330,000); inhibition, % at 6.36 µM; recombinant PAD4, RCA probe fluorescence polarization; Protein-arginine deiminase type-4 (Homo sapiens), Q9UM07;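 active = percent inhibition above a cutoff equal to the mean of all tested compounds plus 3 SD, cut at about 15% in these data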
GSTO1 inh = inhibitors of recombinant GSTO1, primary screen, counter-screen for RBBP9 inhibitor project, biochemical, fluorescence polarization. Glutathione S-transferase omega-1 (Homo sapiens), P78417. activity-based probe fluorescence polarization. inhibition, % at 5.96 µM. actives 1.1% (n = 300,000). AID 1974, 2009;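 active = inhibition above the campaign mean inhibition plus 3 SD, cut at about 35% in these data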
Rin1 Abl inh = inhibitors of Rin1-Abl protein binding, primary screen, biochemical, TR-FRET. Tyrosine-protein kinase ABL1 (Homo sapiens) + Ras and Rab interactor 1 (Homo sapiens), …. inhibition, % at 7.35 µM. actives 0.4% (n = 360,000); in the data active = inhibition above about 5%, passing the limit was not always enough
SUMO HTRF inh = inhibitors of in vitro SUMOylation cascade, primary screen, biochemical, HTRF, uHTS; actives 0.36% (n = 290,000); inhibition, % at 35 µM; HTRF SUMOylation assay, SAE1/SAE2 + UBC9; SUMO-conjugating enzyme UBC9 (Homo sapiens), P63279; in the data active = inhibition above about 50%, passing the limit was not always enough; inconclusive = no clear call, values can overlap the other calls
Apaf-1 inh conf2 = Apaf-1 inhibitors, single-dose retest, confirmation, biochemical, fluorescence, DEVD-Rh110, 20 µM | inhibition, % at 20 µM | actives 25% (n = 1,800) | shares compounds with Apaf-1 inh | AID 504614, 2011 | reconstituted apoptosome, caspase-3 DEVD-Rh110 fluorescence;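 active = mean inhibition of at least 40% at 20 µM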
Rh110 quench = Rh110 fluorescence interference by putative Apaf-1 inhibitors, confirmation, artefact control for Apaf-1 inhibitor project, biochemical, 20 µM. shares compounds with Apaf-1 inh. quenched caspase reaction. activation (fluorescence interference), % at 20 µM. AID 504615, 2011. 1,800 tested, under 10 active;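 active = signal rise of 40% or more at 20 µM, treated as a fluorescence artifact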
Apaf1 inh interf = fluorescence interference of Apaf-1 inhibitor hits, dose response, artefact control for Apaf-1 inhibitor project; shares compounds with Apaf-1 inh; fluorescence interference counterscreen, Apaf-1 assay format; IC50, µM; 460 tested, under 10 active; AID 588538, 2011; call rule not given here
Numbers stand for hits; - = inactive; ? = inconclusive; . = not tested or not shown. Rows were chosen to be rich in hits. Some 2.2% of all compounds tested hit in one or more screens of this group.

SMILES | UBC13 polyUb | Apaf-1 inh | PAD4 FP inh | GSTO1 inh | Rin1 Abl inh | SUMO HTRF inh | Apaf-1 inh conf2 | Rh110 quench | others
C#CCOCCOCCOCCNc1nc(N2CCN(C(=O)[C@H](CCC(=O)O)n3cc(CN)nn3)CC2)nc(N2CCN(C(=O)[C@H](CCCCN)n3cc([C@@H](N)CC(N)=O)nn3)CC2)n1 | - | - | - | . | - | . | . | .
COc1cccc(-c2ccc(NC(=O)C3CCCN(Cc4ccccn4)C3)cc2)c1 (configuration not stated) | . | . | . | . | - | . | . | .
CCN(Cc1cc2ccccc2[nH]c1=O)C(=O)C1CCCCC1 | - | - | - | - | - | - | . | .
CCOC(=O)C1=C(C)N=c2sc(=Cc3ccc(OCC(=O)O)cc3)c(=O)n2C1c1ccc(Cl)cc1 (configuration not stated) | . | . | . | . | - | . | . | .
CCOC(=O)c1cnn(-c2cc(C(C)(C)C)nc3c(-c4ccccc4)c(C)nn23)c1N | - | - | - | - | - | - | . | .
COc1ccc(Nc2nnc(SCC(=O)NC3CCCC3)s2)cc1 | . | . | . | . | - | . | . | .
CCCCCCSc1cc(-c2nc3cnccn3c2NCCCC)ccc1OC | - | 46 | - | . | - | . | - | -
Cc1c(Cl)cccc1N=C1SCCN1C(=O)CN1C(=O)NC2(CCCC2)C1=O | - | 40 | - | - | - | . | - | -
C[C@H](CO)N1C[C@H](C)[C@@H](CN(C)Cc2ccc(Oc3ccccc3)cc2)Oc2c(NC(=O)C3CC3)cccc2C1=O | - | 43 | - | . | - | . | - | -
O=C(NC1=C(Nc2ccc(F)cc2)C(=O)c2ccccc2C1=O)c1ccc(Cl)cc1 | - | 70 | - | - | - | - | 68 | - | Apaf1 inh interf=-
CCOC(=O)C1CCN(C(=O)COC(=O)C2CCN(S(=O)(=O)c3ccc(C)c(C)c3)CC2)CC1 | - | - | - | - | - | . | . | .
C[C@@H](CSc1ccc(Br)cc1)CN1CC[C@H](NC(=O)OCc2ccccc2)CCC1=O | - | 40.2 | - | . | - | . | - | -
COc1ccc(C(CCN(Cc2ccc(OC)c(OC)c2)C(C)=O)c2ccccc2)cc1 (configuration not stated) | - | - | - | - | - | - | . | .
CC1(OC(=O)CCc2ccccc2)C(=O)C=C2C=C(c3ccc(C#N)cc3)N(C3CCCC3)C=C2C1=O (configuration not stated) | - | - | - | - | - | - | . | .
CCN(CC(=O)Nc1ccc2c(c1)OCCO2)C(=O)/C=C/c1ccc(OC)cc1OC | - | 64 | - | - | - | - | - | -
COc1ccc(N(CC(=O)Nc2ccc(C)cn2)S(=O)(=O)c2c(C)nn(C)c2C)cc1 | - | - | - | - | - | - | . | .
C[C@@H]1[C@H]2[C@@H]3CC[C@@H](C3)[C@H]2CN[C@H]1c1cn(Cc2ccccc2)c2ccccc12 | . | 61.6 | - | . | - | . | - | -
Cc1cccc(C)c1NC(=O)CN1CCN(CCCC(c2ccc(F)cc2)c2ccc(F)cc2)CC1 | - | 51.3 | - | - | - | . | - | -
CC[C@@]1(C(=O)OC)N[C@H](CN(C)C(=O)Nc2ccc(C(F)(F)F)cc2)[C@@H]2C(=O)N(C)C(=O)[C@@H]21 | - | - | - | . | - | . | . | .
C[C@H](CO)N1C[C@H](C)[C@H](CN(C)C(=O)Nc2ccccc2F)OCc2cnnn2CCCC1=O | . | . | . | . | - | . | . | .
COc1cc(-n2cnnn2)ccc1S(=O)(=O)N1CCOCC1 | - | - | - | - | - | - | . | .
COc1ccc(S(=O)(=O)N2CCOCC2)cc1C(=O)Nc1ccc(N2CCCCCC2)cc1 | . | . | . | . | - | . | . | .
COC(=O)c1ccc(C23CC4(C2)[C@H](CN(CC2CCCCC2)[C@@H]4c2ccccc2)C3c2ccc(Cl)nc2)cc1 (some centres not stated) | - | - | - | - | - | - | . | .
CN(C)S(=O)(=O)c1cccc(NC(=S)Nc2ccc3cn[nH]c3c2)c1 | - | - | - | - | - | - | . | .
CC1(C)Cc2c(sc(NC(=O)COc3cccc4ccccc34)c2C#N)C(C)(C)N1 | - | 46 | - | - | - | - | - | -
SMILES | UBC13 polyUb | Apaf-1 inh | PAD4 FP inh | GSTO1 inh | Rin1 Abl inh | SUMO HTRF inh | Apaf-1 inh conf2 | Rh110 quench | others
COc1ccc(/C=N/NC(=O)c2nn(-c3ccc(Cl)cc3)c(=O)c3c(N)scc23)cc1 | - | 53.8 | - | - | - | - | - | -
CCOc1ccc(-n2c(C)cc(/C=N/Nc3nc(C)cc(=O)[nH]3)c2C)cc1 | - | - | - | - | - | - | . | .
CC1(C(=O)Nc2cccc3ccccc23)CC1(Br)Br (configuration not stated) | - | 56 | - | - | - | - | - | -
COc1ccc(-c2cc(=O)n(-c3ccc([N+](=O)[O-])cc3)[nH]2)cc1 | - | 65 | 36 | 53 | - | - | - | -
COc1ccc(/C=N/NC(=O)c2nn(-c3ccccc3)c(=O)c3c(N)scc23)cc1 | - | 60.5 | - | 53.4 | - | - | 40.2 | - | Apaf1 inh interf=-
COc1ccc(NC(=S)Nc2cccc3cnccc23)cc1 | - | 95 | - | - | - | 94 | - | -
CCOc1ccc(C(=O)CSc2nnc3ccccn23)cc1 | - | - | - | - | - | - | . | .
O=C(CSC1=NCCS1)NC(NC(=O)CSC1=NCCS1)c1ccccc1 | - | - | - | - | - | - | . | .
CC(=O)N(c1ccc2oc(=O)sc2c1)S(=O)(=O)c1ccc(C(=O)O)cc1 | - | - | - | - | - | - | . | .
Cc1cc(C(=O)COc2cccc3cccnc23)c(C)n1C | - | 53 | - | - | - | - | - | -
CCOC(=O)c1c2ccc(OCC(=O)NN)cc2n2ccccc12 | - | 42 | - | 40 | - | . | 53 | - | Apaf1 inh interf=-
COc1ccc(SC[C@H](C)CN2CC[C@H](NC(=O)OCc3ccccc3)CCC2=O)cc1 | - | 70.3 | - | . | - | . | - | -
CCN1CCN(c2ccc(NC(=O)c3cc4ccccc4cc3OC)cc2C)CC1 | - | 51.1 | - | . | - | . | - | -
COc1ccc(C(CNC(=O)c2cc(C)on2)N(C)C)cc1 (configuration not stated) | - | - | - | - | - | - | . | .
COc1cccc(CN2CCC(Oc3ccc(C(=O)N4CCCCC4)cc3)CC2)c1 | - | - | - | - | - | - | . | .

Screening data (PubChem)
